Measured values as given in ChEMBL document CHEMBL1147501, “Synthesis and nicotinic acetylcholine receptor binding affinities of 2- and 3-isoxazolyl-8-azabicyclo[3.2.1]octanes” (Bioorg Med Chem Lett, 2004).

Target: not listed separately
Assay: Inhibition of [3H]-cytisine binding to neuronal nicotinic acetylcholine receptor of rat brain
Summary of the method: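 Test compounds run as oxalate salts. Ki values are reported as mean ± SEM of three independent experiments, each performed in triplicate.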
`Cc1cc([C@@H]2CCC3CCC2N3)on1` (some centres not stated) gave a Ki of 26 µM. `Cc1cc(C2CC3CCC(C2)N3)on1` (stereo in doubt; 15b) showed a Ki of 0.148 µM. In the case of `Cc1cc(C2=CC3CCC(C2)N3C)on1` (configuration not stated), the Ki is reported as 0.72 µM. With `Cc1cc(C2CC[C@H]3CCC2N3C)on1` (some centres not stated) the Ki was 1.47 µM. Molecule `Cc1cc(C2CC3CCC(C2)N3C)on1` (configuration not stated) has a Ki of 0.194 µM. For `Clc1ccc(C2CC3CC[C@@H]2N3)cn1` (some centres not stated), the Ki was 0.00079 µM. `Cc1cc(C2CC3CCC(C2)N3)on1` (stereo in doubt; 15a) showed a Ki of 18 µM. `Clc1ccc([C@H]2CCC3CCC2N3)cn1` (some centres not stated) gave a Ki of 0.00104 µM. With `Cc1cc(C2CCC3CC[C@@H]2N3)on1` (some centres not stated) the Ki was 0.003 µM. For `Cc1cc(C2=CC3CCC(C2)N3)on1` (configuration not stated), the Ki was 0.32 µM. Molecule `CN1CCC[C@H]1c1ccccc1` has a Ki of 0.008 µM.

Target: Neuronal acetylcholine receptor (Rattus norvegicus) (UniProt P04757+P09483+P12389+P12390+P12392+P43144+Q9JLB5+P12391+P43143+P20420+Q05941)
Assay: Percent Inhibition of [3H]cytisine binding at neuronal nicotinic acetylcholine receptor in rat brain at 100 uM
Format: tissue-based
`Cc1cc(C2CC3CCC(C2)N3C)on1` (configuration not stated) showed an inhibition of 40%.
